Experimental data as given in ChEMBL document CHEMBL4130443, “Targeting breast cancer stem cells by novel HDAC3-selective inhibitors” (Eur J Med Chem, 2017).

Columns and labels:
Histone deacetylase 2 = Histone deacetylase 2 (Homo sapiens, UniProt Q92769); experiment: Inhibition of human HDAC2 using p53 (379 to 382 residues) derived fluorogenic peptide RHKKAc
[1] = molecular target: Histone deacetylase 3 (Homo sapiens) (UniProt O15379); experiment: Inhibition of HDAC3 in human MDA-MB-231 cells assessed as increase in histone H3 acetylation at 0.5 to 5 uM by immunoblotting; type: cell-based
Outline: (§1)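 Monolayer cells treated in 5% FBS at graded concentrations. Lysed in SDS/EDTA/Tris pH 8.1 buffer, equal protein immunoblotted with primary antibodies 1:1000 overnight at 4°C. Detected by ECL for phospho-Akt, β-catenin and histone H3 pan/H3K9 acetylation.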

MDA-MB-231 [2] = experiment: Inhibition of colony formation of human MDA-MB-231 cells incubated for 48 hrs by crystal violet staining based assay; conditions: MDA-MB-231, 48 h
[3] = molecular target: T1, Protein deacetylase HDAC6 (Homo sapiens) (UniProt Q9UBN7); experiment: Inhibition of human HDAC6 at 1 uM using p53 (379 to 382 residues) derived fluorogenic peptide RHKKAc
T1 sequence (whole entry): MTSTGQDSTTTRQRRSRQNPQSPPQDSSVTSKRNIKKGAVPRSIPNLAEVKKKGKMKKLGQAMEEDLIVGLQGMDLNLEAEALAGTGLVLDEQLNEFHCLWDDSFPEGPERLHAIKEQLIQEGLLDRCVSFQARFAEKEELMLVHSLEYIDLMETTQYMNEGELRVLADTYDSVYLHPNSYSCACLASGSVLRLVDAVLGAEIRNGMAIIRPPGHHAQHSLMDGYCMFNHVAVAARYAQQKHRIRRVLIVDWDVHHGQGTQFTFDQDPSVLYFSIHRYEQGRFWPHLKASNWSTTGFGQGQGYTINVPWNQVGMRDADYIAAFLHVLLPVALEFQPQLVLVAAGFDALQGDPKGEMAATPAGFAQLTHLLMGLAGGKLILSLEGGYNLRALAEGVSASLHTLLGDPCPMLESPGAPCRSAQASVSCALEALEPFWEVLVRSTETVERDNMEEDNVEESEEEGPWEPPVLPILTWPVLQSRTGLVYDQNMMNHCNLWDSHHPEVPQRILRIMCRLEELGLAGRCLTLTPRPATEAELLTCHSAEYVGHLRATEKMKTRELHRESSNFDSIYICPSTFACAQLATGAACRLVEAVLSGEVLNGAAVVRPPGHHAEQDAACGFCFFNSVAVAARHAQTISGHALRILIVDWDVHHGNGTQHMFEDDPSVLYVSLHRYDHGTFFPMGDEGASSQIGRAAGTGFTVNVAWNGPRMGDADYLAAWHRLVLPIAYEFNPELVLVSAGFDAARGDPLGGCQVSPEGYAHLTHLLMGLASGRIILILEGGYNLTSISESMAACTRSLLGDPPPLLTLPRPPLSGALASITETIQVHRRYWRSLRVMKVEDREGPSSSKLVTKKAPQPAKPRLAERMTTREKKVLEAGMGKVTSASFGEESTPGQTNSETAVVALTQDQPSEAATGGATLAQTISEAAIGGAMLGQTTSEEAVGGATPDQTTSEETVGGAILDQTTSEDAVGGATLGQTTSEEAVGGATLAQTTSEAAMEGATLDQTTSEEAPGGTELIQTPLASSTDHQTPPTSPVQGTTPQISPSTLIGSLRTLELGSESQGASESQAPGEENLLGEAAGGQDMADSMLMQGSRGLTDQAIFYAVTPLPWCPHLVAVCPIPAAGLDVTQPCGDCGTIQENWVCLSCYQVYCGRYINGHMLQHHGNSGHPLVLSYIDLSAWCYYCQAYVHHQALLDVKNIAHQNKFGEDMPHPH
Outline: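 Isoform profiling run by a commercial vendor with compounds at 1 µM. Values are percent inhibition, each the average of two determinations.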

[4] = molecular target: Histone deacetylase 3 (Homo sapiens) (UniProt O15379); experiment: Inhibition of HDAC3 in human MDA-MB-231 cells assessed as reduction in beta-catenin expression at 0.5 to 5 uM by immunoblotting; type: cell-based; outline: as §1
MDA-MB-231 [5] = experiment: Growth inhibition of human MDA-MB-231 cells incubated for 48 to 72 hrs by crystal violet staining based assay; type: functional, cell-based
Outline: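 Cells plated at 5000/well and left overnight, then treated in 5% FBS for 24, 48 and 72 h. Washed with PBS, stained 20 min with 0.5% crystal violet in 20% methanol, stain solubilized in 2% SDS, absorbance read at 550. Growth inhibition calculated as (1-Nt/Nc) x 100 against vehicle wells. N = 6.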

MDA-MB-231 [6] = experiment: Inhibition of cancer stem cell subpopulation of human MDA-MB-231 cells assessed as CD44+/CD24low subpopulation level at 0.1 to 5 uM by flow cytometry; type: functional, cell-based
Outline: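 Cells exposed to DMSO or compound at graded concentrations, then harvested and washed in stain buffer. Stained with FITC- or phycoerythrin-conjugated anti-CD44 and anti-CD24 for 30 min on ice in the dark, resuspended in PBS, and CD44+/CD24low fraction read by flow cytometry.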

Chain of Histone deacetylase 3 (Homo sapiens) (O15379 whole entry): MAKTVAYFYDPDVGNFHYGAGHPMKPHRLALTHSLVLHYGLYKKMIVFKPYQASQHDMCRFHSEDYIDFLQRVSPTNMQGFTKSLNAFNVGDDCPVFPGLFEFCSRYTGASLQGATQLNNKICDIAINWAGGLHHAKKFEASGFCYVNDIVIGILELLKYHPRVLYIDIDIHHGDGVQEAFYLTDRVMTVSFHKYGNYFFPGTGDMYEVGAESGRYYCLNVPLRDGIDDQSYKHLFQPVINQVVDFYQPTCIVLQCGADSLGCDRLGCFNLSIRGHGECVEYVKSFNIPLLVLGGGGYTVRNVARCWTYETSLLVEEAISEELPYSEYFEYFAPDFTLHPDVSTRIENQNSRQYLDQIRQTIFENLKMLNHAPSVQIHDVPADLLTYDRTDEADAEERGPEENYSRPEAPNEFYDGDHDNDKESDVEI
Chain of Histone deacetylase 2 (Q92769 whole entry, the tested form may be a part): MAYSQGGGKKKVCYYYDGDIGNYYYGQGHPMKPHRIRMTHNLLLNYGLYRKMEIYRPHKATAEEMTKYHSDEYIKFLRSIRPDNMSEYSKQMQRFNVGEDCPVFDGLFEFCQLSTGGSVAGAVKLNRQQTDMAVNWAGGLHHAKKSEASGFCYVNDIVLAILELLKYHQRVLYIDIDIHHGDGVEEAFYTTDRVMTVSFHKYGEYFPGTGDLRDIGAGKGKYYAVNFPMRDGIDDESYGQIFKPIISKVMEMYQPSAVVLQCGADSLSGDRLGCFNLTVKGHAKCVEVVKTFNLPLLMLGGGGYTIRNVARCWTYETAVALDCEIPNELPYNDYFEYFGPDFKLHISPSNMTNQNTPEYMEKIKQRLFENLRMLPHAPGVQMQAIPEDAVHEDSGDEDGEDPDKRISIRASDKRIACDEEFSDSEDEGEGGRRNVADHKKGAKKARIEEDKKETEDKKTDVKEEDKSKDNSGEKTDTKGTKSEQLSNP

CC(C)(C(=O)Nc1ccc(C(=O)Nc2ccc(F)cc2N)cc1)c1ccccc1
IC50 (Histone deacetylase 2): > 10 µM | inhibition [1]: Dose-dependent effect | IC50 (MDA-MB-231 [2]): 0.5 to 1 µM | inhibition [3]: 4% | inhibition [4]: Dose-dependent effect | IC50 (MDA-MB-231 [5]): ≥ 10 µM | inhibition (MDA-MB-231 [6]): Dose-dependent effect
